Test results: ChEMBL document CHEMBL1134268, “Synthesis and biological evaluation of tropane-like 1-[2-[bis(4-fluorophenyl)methoxy]ethyl]-4-(3-phenylpropyl)piperazine (GBR 12909) analogues” (J Med Chem, 2001)

Experiments:
[1] = organism: Rattus norvegicus; assay: Inhibition of Dopamine reuptake from rat caudate using [3H]DA; assay type: functional
How it was run: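 Rat caudate synaptosomes were prepared by homogenization in ice-cold 10% sucrose, and the 1000g supernatant was used. Incubation was with 2 nM [3H]DA (final) in Krebs-phosphate buffer pH 7.4 containing ascorbic acid (1 mg/mL) and pargyline (50 μM), for 20 min at 25 °C. Nonspecific uptake was defined with 1 μM of a DAT inhibitor. Filtration was followed by counting of retained tritium.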

[2] = organism: Rattus norvegicus; assay: Inhibition of 5-HT reuptake from whole rat brain minus cerebellum using [3H]5-HT
[3] = target: T1, Muscarinic acetylcholine receptor M1 (Rattus norvegicus, UniProt P08482); assay: Binding affinity against Muscarinic receptor from rat brain membranes using [3H]pirenzepine
T1 sequence (P08482 whole entry): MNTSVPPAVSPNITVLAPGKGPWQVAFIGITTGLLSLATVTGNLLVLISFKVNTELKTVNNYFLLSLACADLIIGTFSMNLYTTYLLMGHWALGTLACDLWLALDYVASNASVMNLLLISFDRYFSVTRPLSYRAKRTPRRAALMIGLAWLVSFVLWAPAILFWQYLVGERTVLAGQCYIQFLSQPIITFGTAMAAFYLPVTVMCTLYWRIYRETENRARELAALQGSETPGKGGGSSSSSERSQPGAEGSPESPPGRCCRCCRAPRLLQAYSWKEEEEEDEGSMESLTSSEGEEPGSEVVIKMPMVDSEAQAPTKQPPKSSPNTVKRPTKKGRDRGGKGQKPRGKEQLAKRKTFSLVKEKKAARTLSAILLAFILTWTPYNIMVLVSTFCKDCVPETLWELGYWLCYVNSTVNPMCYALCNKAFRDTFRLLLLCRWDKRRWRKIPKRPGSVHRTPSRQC
How it was run: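 Male Sprague-Dawley rat brain P2 membranes (without cerebellum and brainstem), 300 μg protein, with 5 nM [3H]pirenzepine and 5 mM MgCl2 in 50 mM Tris-HCl pH 7.4, for 60 min at 37 °C. Nonspecific binding was defined with 10 μM QNB. Nine ligand concentrations (1 nM-10 μM or 10 nM-100 μM) were tested.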

[4] = target: Sodium-dependent serotonin transporter (Rattus norvegicus, UniProt P31652); assay: Binding affinity against serotonin transporter using [125]RTI-55
[5] = target: Monoamine transporters; serotonin & dopamine (Rattus norvegicus) (UniProt P31652+P23977); assay: Ratio of binding affinity against Dopamine to that of serotonin transporter; assay type: protein assay
[6] = target: Sodium-dependent dopamine transporter (Rattus norvegicus, UniProt P23977); assay: Binding affinity against Dopamine transporter using [125]RTI-55
Chain of Sodium-dependent dopamine transporter (P23977 whole entry): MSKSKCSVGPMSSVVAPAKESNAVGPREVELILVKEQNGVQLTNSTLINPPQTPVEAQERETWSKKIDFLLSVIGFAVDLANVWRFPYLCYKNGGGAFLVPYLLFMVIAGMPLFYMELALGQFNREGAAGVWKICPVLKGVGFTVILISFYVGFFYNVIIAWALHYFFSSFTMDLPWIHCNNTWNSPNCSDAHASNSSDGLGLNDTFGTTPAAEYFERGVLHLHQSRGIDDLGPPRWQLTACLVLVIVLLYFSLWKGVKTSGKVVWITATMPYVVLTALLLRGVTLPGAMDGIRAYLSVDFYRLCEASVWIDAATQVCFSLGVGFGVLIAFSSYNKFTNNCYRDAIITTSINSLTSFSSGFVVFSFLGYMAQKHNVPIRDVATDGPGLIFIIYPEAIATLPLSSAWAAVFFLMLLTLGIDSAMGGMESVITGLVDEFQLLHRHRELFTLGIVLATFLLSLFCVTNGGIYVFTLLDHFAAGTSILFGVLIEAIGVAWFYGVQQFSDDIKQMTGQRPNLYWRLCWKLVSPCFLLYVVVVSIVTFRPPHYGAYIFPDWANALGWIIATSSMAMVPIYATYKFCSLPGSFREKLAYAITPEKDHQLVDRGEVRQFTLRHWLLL

Chain of Sodium-dependent serotonin transporter (P31652 whole entry): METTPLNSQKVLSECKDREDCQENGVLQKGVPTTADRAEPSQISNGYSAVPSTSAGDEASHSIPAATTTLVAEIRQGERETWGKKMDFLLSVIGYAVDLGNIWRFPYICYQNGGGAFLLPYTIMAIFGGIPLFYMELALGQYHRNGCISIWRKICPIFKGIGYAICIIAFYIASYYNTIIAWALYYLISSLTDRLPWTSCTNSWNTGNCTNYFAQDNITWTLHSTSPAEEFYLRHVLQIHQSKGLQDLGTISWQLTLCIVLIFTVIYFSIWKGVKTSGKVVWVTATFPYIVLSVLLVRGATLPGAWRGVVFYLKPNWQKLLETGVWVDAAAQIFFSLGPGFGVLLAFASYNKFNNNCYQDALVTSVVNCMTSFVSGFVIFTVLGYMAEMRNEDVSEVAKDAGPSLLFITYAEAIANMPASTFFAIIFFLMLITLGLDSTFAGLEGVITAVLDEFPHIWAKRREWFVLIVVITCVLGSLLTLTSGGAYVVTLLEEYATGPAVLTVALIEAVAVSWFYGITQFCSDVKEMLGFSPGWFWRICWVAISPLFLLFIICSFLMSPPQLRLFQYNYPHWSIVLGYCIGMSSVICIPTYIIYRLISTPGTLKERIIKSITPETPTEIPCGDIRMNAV
Chain of Monoamine transporters; serotonin & dopamine (Rattus norvegicus) (P23977 whole entry, looked up): as the sequence (P23977 whole entry) above
Chain of Monoamine transporters; serotonin & dopamine (Rattus norvegicus) (P31652 whole entry, looked up): as the sequence (P31652 whole entry) above

Row | Structure (SMILES) | Ki [1] [nM] | Ki [2] [nM] | Ki [3] [nM] | Ki [4] [nM] | Ratio [5] | Ki [6] [nM]
1 | Fc1ccc(C(OCCN2CCN(CCCc3ccccc3)CC2)c2ccc(F)cc2)cc1 [VANOXERINE] | 4.3 | 73 | – | – | – | –
2 | CN1C2CCC1CC(=CC(=O)NC(c1ccc(F)cc1)c1ccc(F)cc1)C2 | 240 | 17000 | 2500 | 19000 | 38 | –
3 | Fc1ccc(C(OCC[C@H]2C[C@H]3CC[C@@H](C2)N3CCCc2ccccc2)c2ccc(F)cc2)cc1 | 78 | 430 | 170 | 79 | 4 | 19000
4 | CN1C2CCC1CC(=CCOC(c1ccccc1)c1ccccc1)C2 | 190 | 8100 | 94 | 8300 | 64 | –
5 | CN1[C@@H]2CC[C@H]1C[C@@H](CCOC(c1ccccc1)c1ccccc1)C2 | 260 | 12000 | 56 | 15000 | 54 | –
6 | CN1C2CCC1CC(CC(=O)NC(c1ccc(F)cc1)c1ccc(F)cc1)C2 (stereo not drawn) | 1800 | 60000 | 1200 | 69000 | 20 | 3400
7 | CN1C2CCC1CC(=CC(=O)NC(c1ccccc1)c1ccccc1)C2 | 880 | 60000 | 1700 | 78000 | 34 | 2300
8 | CN1C2CCC1CC(CCNC(c1ccccc1)c1ccccc1)C2 (stereo not drawn) | 1100 | 14000 | 340 | 43000 | 11 | 3800
9 | CN1[C@@H]2CC[C@H]1C[C@@H](CC(=O)NC(c1ccccc1)c1ccccc1)C2 | 7900 | 100000 | 1200 | 120000 | 4 | 30000
10 | CN1[C@@H]2CC[C@H]1C[C@@H](CCNC(c1ccc(F)cc1)c1ccc(F)cc1)C2 | 160 | 7100 | 630 | 30000 | 111 | –
11 | CN1[C@@H]2CC[C@H]1C[C@@H](OC(c1ccccc1)c1ccccc1)C2 [BENZTROPINE] | 130 | 18500 | – | – | – | –
12 | c1ccc(CCCN2CCN(CCOC(c3ccccc3)c3ccccc3)CC2)cc1 | 3.7 | 290 | – | – | – | –
13 | CN1C2CCC1CC(CCOC(c1ccc(F)cc1)c1ccc(F)cc1)C2 (stereo not drawn) | 80 | – | 130 | 4100 | 79 | 52000
14 | CN1C2CCC1CC(=CCOC(c1ccc(F)cc1)c1ccc(F)cc1)C2 | 35 | 5000 | 200 | 3600 | 189 | 19000
15 | c1ccc(CCCN2[C@@H]3CC[C@H]2C[C@@H](CCOC(c2ccccc2)c2ccccc2)C3)cc1 | 120 | 570 | 78 | 170 | 6 | 28000
